Shown are actives, neighbours in structure and some others; about 4.5% of the full set was active somewhere.
GPR7 antag = blocks human GPR7 receptor signaling | P48145 | GPR7-expressing cells, fluorescence antagonist assay | inhibition, % at 4.4 µM | hit rate 1.1% among 290,000 | AID 1861; in the data active = inhibition above about 16%, passing the limit was not always enough;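 note: cells stimulated with the agonist NPW; 0% = agonist with vehicle and 100% = vehicle without agonist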
CHO parental Ca = counter-screen: ATP calcium response change in parental CHO cells; parental CHO-K1, ATP-induced calcium, Fluo-8 fluorescence; inhibition, % at 5.6 µM; hit rate 0.63% among 330,000;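 active = inhibition above that plate's mean sample inhibition plus 3 SD, cut at about 26% in these data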;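 note: 0% = ATP-challenged DMSO wells and 100% = DMSO wells without ATP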
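Test system: untransfected parental CHO cell line; also added: ATP stimulus; dosing: 5.6 µM, single dose; signal: calcium-sensitive Fluo-8 fluorescence; measure: percent inhibition of ATP-evoked calcium rise, normalized to controls; benchmarks: low control ATP plus DMSO, high control DMSO only; replication: one well per compound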
TAAR1 antagonist = human TAAR1 antagonism; hit rate 1.5% among 360,000; inhibition, % at 3 µM; Q96RJ0; AID 624466; CHO RD-HGA16 TAAR1, Fluo-8 calcium fluorescence, antagonist;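 active = inhibition above a per-plate cutoff, the mean inhibition of test compounds on that plate plus 3 SD, cut at about 49% in these data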;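 note: 0% = DMSO plus EC80 beta-PEA response and 100% = DMSO alone without agonist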
Target sequence (Q96RJ0 whole entry, looked up): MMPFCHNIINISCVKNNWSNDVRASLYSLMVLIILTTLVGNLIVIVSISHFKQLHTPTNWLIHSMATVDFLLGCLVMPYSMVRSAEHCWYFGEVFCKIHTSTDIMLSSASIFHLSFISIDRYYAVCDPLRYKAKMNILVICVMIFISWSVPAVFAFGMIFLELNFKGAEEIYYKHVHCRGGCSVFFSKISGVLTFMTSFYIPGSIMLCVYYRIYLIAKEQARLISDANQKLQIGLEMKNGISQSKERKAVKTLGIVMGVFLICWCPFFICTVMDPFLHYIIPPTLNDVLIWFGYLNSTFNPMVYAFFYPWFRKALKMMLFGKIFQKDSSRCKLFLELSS
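test system = CHO RD-HGA16 cells bearing hTAAR1 | replication = singlicate | controls = DMSO-only wells and EC80 β-PEA-stimulated wells | reagent = EC80 β-phenethylamine stimulus | read-out basis = percent inhibition of PEA-evoked calcium signal, max/basal emission ratio | schedule = seeding 17-24 h prior, 75-min 37 °C, 30-min RT dye loading | signal = kinetic Fluo-8 calcium fluorescence measurement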
TAAR1 agonist = human TAAR1 agonism; Q96RJ0; activation, % at 3 µM; CHO RD-HGA16 TAAR1, Fluo-8 calcium fluorescence; vehicle wells 0%, saturating PEA agonist 100%; hit rate 0.99% among 360,000;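 active = activation above the mean activation of all test compounds in the run plus 3 SD, cut at about 38% in these data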
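Signal – calcium-sensitive Fluo-8 signal, excitation 470-495, emission 515-575 nm · System – RD-HGA16 (CHO) cells co-expressing Gα16 and hTAAR1 · Incubation – 17-24 h seeding, 75 min 37 °C dye, 30 min RT · Compound dosing – 3 µM single concentration · Repeats – no replicates (n 1)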
OX1R antag-1 = OX1R (human) antagonism; inhibition, % at 6.6 µM; AID 485270; hit rate 1.8% among 330,000; O43613; OX1R-expressing cells, FRET antagonist read-out; in the data active = inhibition mostly above about 38%, no sharp cut-off; inactive = mostly below about 40%;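 note: 0% = agonist challenge alone and 100% = reference antagonist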
OX1R antag-2 = blocks the human orexin 1 receptor; AID 434989; inhibition, % at 5 µM; CHO/OX1R cells, Fluo-8 calcium fluorescence, orexin A; hit rate 0.43% among 330,000;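 active = inhibition above its plate's threshold, mean inhibition of all tested compounds on the plate plus 3 SD, cut at about 37% in these data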;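 note: 0% = orexin A challenge wells and 100% = SB-334867-A antagonist wells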
GPR7 antag conf = human GPR7 antagonism, confirmation assay. shares compounds with GPR7 antag. GPR7-expressing cells, calcium fluorescence antagonist mode. inhibition, % at 4.4 µM. hit rate 52% among 2,400; in the data active = inhibition above about 24%;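 note: stimulated with the GPR7 agonist NPW; 0% = agonist plus vehicle and 100% = vehicle alone without agonist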
MCHR1 antag = MCHR1 (human) antagonism in GPR7 counter-screen. shares compounds with GPR7 antag. MCHR1-expressing cells, fluorescence antagonist assay. inhibition, % at 4.4 µM. hit rate 62% among 2,400; in the data active = inhibition above about 22%;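 note: 0% = vehicle with agonist and 100% = vehicle without agonist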
* hit, by the source's call.

Screening Cc1ccc(S(=O)(=O)N2[C@@H](c3ccc(C(C)(C)C)cc3)C(C(=O)O)=CC[C@H]2c2ccc(C(C)C)cc2)cc1 returned CHO parental Ca 29, TAAR1 antagonist 31, TAAR1 agonist 3, OX1R antag-1 -8 and OX1R antag-2 7.
For Cc1ccc(OCC(O)Cn2c(=N)n(CCN3CCCCC3)c3ccccc32)cc1 (configuration not stated) the results were GPR7 antag 28*, CHO parental Ca -21, TAAR1 antagonist 3, TAAR1 agonist 8, OX1R antag-1 8, OX1R antag-2 -21, GPR7 antag conf 41* and MCHR1 antag 39*.
For Cc1ccc(-n2nnnc2-c2cnc3ccc(Cl)cc3c2-c2ccccc2)cc1 the results were GPR7 antag -2, CHO parental Ca -23, TAAR1 antagonist -11, TAAR1 agonist 0, OX1R antag-1 11 and OX1R antag-2 -23.
Screening O=C(NCc1ccco1)C(=O)NCC1OCCCN1S(=O)(=O)c1ccccc1 (configuration not stated) returned GPR7 antag -9, CHO parental Ca -2, TAAR1 antagonist -2, TAAR1 agonist 0, OX1R antag-1 5 and OX1R antag-2 13.
Screening COc1ccccc1C1(O)CCN(CC(=O)Nc2c(C)nn(C)c2C)CC1 returned GPR7 antag 27*, CHO parental Ca -11, TAAR1 antagonist 7, TAAR1 agonist -2, OX1R antag-1 6, OX1R antag-2 -14, GPR7 antag conf 0 and MCHR1 antag 8.
`COC(=O)Nc1ccc(SCC(=O)c2cccc([N+](=O)[O-])c2)cc1` gave GPR7 antag 23*, CHO parental Ca 8, TAAR1 antagonist 28, TAAR1 agonist 1, OX1R antag-1 0, OX1R antag-2 -8, GPR7 antag conf 20 and MCHR1 antag 60*.
`CCOC(=O)c1ccc(CNC(=O)c2cc(COc3ccccc3SC)on2)o1` gave GPR7 antag 44*, CHO parental Ca -3, TAAR1 antagonist 2, TAAR1 agonist 2, OX1R antag-1 12, OX1R antag-2 -14, GPR7 antag conf 13 and MCHR1 antag 45*.
Screening COc1ccccc1NC(=O)Nc1nc(CC(=O)Nc2ccc(F)c(F)c2)cs1 returned CHO parental Ca 13, TAAR1 antagonist 42, TAAR1 agonist 13, OX1R antag-1 34 and OX1R antag-2 -13.
`Cc1c(Cl)sn(-c2ccc(Cl)cc2)c1=O` gave GPR7 antag 25*, TAAR1 antagonist 61*, TAAR1 agonist 12, GPR7 antag conf 73* and MCHR1 antag 91*.
Screening NS(=O)(=O)c1ccc(CNC(=S)Nc2ccc(Cl)c(Cl)c2)cc1 returned GPR7 antag 33*, CHO parental Ca 12, TAAR1 antagonist 28, TAAR1 agonist 8, OX1R antag-1 31, OX1R antag-2 15, GPR7 antag conf 41* and MCHR1 antag 40*.
For O=C(Cc1ccc([N+](=O)[O-])cc1)Nc1cccc(C(F)(F)F)c1 the results were GPR7 antag 39*, CHO parental Ca 28*, TAAR1 antagonist 18, TAAR1 agonist 11, OX1R antag-1 25, OX1R antag-2 -7, GPR7 antag conf 30* and MCHR1 antag 57*.
Screening O=C(CCC1CCCCC1)NCCN1C2=NC[C@@H](Cc3ccccc3)N2C[C@H]1Cc1ccc(O)cc1 returned GPR7 antag 46*, CHO parental Ca -26, TAAR1 antagonist 4, TAAR1 agonist 14, OX1R antag-1 8, OX1R antag-2 -30, GPR7 antag conf 55* and MCHR1 antag 30*.
For CCOc1ccc(NC(=O)CN(C)C(=O)c2c(C)nn(-c3ccc(F)cc3)c2Cl)cc1OCC the results were CHO parental Ca -16, TAAR1 antagonist -34, TAAR1 agonist -1, OX1R antag-1 1 and OX1R antag-2 -21.

High-throughput results from PubChem BioAssay.
